Test results published in ChEMBL document CHEMBL1147383, “Use of alkenylresorcinols from Ononis speciosa as synthetic precursors of compounds with potential biological activity” (J Nat Prod, 1993).
The source made the active and inactive calls. The rule behind the calls is not given here.

What was measured:
Botrytis cinerea [1] = experiment: Antifungal activity against Botrytis cinerea CECT 2850 after 18 hrs by disk diffusion assay; assay type: functional, organism-based
Method in brief: (§1)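 Botrytis strains were grown on potato agar at 28°. Plates were inoculated with 0.1 ml of 8-h cultures. 6-mm paper disks were impregnated with 100 or 200 µg. Plates were held 1 h at 4° for diffusion, then incubated. Growth-inhibition halo diameter (mm) was read 18 h after incubation.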

Botrytis cinerea [2] = experiment: Antifungal activity against Botrytis cinerea CECT 2100 after 18 hrs by disk diffusion assay; assay type: functional, organism-based; method in brief: as §1
Salmonella = experiment: Antibacterial activity against Salmonella after 18 hrs by disk diffusion assay; assay type: functional, organism-based
Method in brief: (§2)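 Gram-negative strains were grown in brain-heart agar and incubated at 37°. BHA plates were inoculated with 0.1 ml of 8-h cultures. 6-mm paper disks carried 100 or 200 µg of compound. Plates stood 1 h at 4° to allow diffusion before incubation. The inhibition halo diameter (mm) was measured after 18 h.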

Saccharomyces cerevisiae [3] = experiment: Antifungal activity against Saccharomyces cerevisiae S1 after 18 hrs by disk diffusion assay; assay type: functional, organism-based
Method in brief: (§3)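 Yeast strains were grown in YEPG at 28°. Plates were seeded with 0.1 ml of 8-h-old cultures. 6-mm paper disks were impregnated with 100 or 200 µg. Diffusion ran 1 h at 4°, followed by incubation. Zone of growth inhibition (diameter, mm) was recorded 18 h after incubation.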

Pseudomonas fluorescens = experiment: Antibacterial activity against Pseudomonas fluorescens N5 after 18 hrs by disk diffusion assay; assay type: functional, organism-based; method in brief: as §2
Priestia megaterium [4] = experiment: Antibacterial activity against Bacillus megaterium at 100 ug/disk after 18 hrs by disk diffusion assay; assay type: functional
Method in brief: (§4)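 Disk diffusion. Gram-positive strains were grown in brain-heart agar and incubated at 28°. BHA plates were seeded with 0.1 ml of 8-h cultures. 6-mm paper disks were loaded with 100 or 200 µg of compound. Plates were held at 4° for 1 h for diffusion, then incubated. Growth-inhibition halo diameter (mm) was read at 18 h.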

Priestia megaterium [5] = experiment: Antibacterial activity against Bacillus megaterium at 200 ug/disk after 18 hrs by disk diffusion assay; assay type: functional; method in brief: as §4
Escherichia coli = experiment: Antibacterial activity against Escherichia coli U9 after 18 hrs by disk diffusion assay; assay type: functional, organism-based; method in brief: as §2
Saccharomyces cerevisiae [6] = experiment: Antifungal activity against Saccharomyces cerevisiae K-2 after 18 hrs by disk diffusion assay; assay type: functional, organism-based; method in brief: as §3
Aspergillus niger = experiment: Antifungal activity against Aspergillus niger ATCC 9142 after 18 hrs by disk diffusion assay; assay type: functional, organism-based
Method in brief: (§5)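 Filamentous fungi were grown on Sabouraud agar with chloramphenicol at 28°. Plates were inoculated with 0.1 ml of 8-h cultures. 6-mm disks bearing 100 or 200 µg were applied. Plates were kept at 4° for 1 h, then incubated. Inhibition halo diameter (mm) was read at 18 h.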

Bacillus licheniformis [7] = experiment: Antibacterial activity against Bacillus licheniformis CECT20 at 100 ug/disk after 18 hrs by disk diffusion assay; assay type: functional; conditions: read-out: Diameter of inhibition zone; method in brief: as §4
[8] = tested on: Pseudomonas reptilivorous; experiment: Antibacterial activity against Pseudomonas reptilovora after 18 hrs by disk diffusion assay; assay type: functional, organism-based; method in brief: as §2
Niallia circulans [9] = experiment: Antibacterial activity against Bacillus circulans at 100 ug/disk after 18 hrs by disk diffusion assay; assay type: functional; conditions: for zone of inhibition at 100 µg/disc: read-out: Diameter of inhibition zone; method in brief: as §4
Enterococcus faecalis [10] = experiment: Antibacterial activity against Enterococcus faecalis S-86 at 100 ug/disk after 18 hrs by disk diffusion assay; assay type: functional; conditions: read-out: Diameter of inhibition zone; method in brief: as §4
Staphylococcus aureus = experiment: Antibacterial activity against Staphylococcus aureus ATCC 8 at 200 ug/disk after 18 hrs by disk diffusion assay; assay type: functional; conditions: for zone of inhibition at 200 µg/disc: ATCC 8, 18 h, read-out: Diameter of inhibition zone; method in brief: as §4
Enterococcus faecalis [11] = experiment: Antibacterial activity against Enterococcus faecalis S-86 at 200 ug/disk after 18 hrs by disk diffusion assay; assay type: functional; conditions: read-out: Diameter of inhibition zone; method in brief: as §4
Saccharomyces cerevisiae [12] = experiment: Antifungal activity against Saccharomyces cerevisiae X-3 after 18 hrs by disk diffusion assay; assay type: functional, organism-based; method in brief: as §3
Bacillus licheniformis [13] = experiment: Antibacterial activity against Bacillus licheniformis CECT20 at 200 ug/disk after 18 hrs by disk diffusion assay; assay type: functional; conditions: read-out: Diameter of inhibition zone; method in brief: as §4
Niallia circulans [14] = experiment: Antibacterial activity against Bacillus circulans at 200 ug/disk after 18 hrs by disk diffusion assay; assay type: functional; conditions: read-out: Diameter of inhibition zone; method in brief: as §4
Micrococcus luteus = experiment: Antibacterial activity against Micrococcus lysodeikticus at 200 ug/disk after 18 hrs by disk diffusion assay; assay type: functional; conditions: read-out: Diameter of inhibition zone; method in brief: as §4
Proteus = experiment: Antibacterial activity against Proteus after 18 hrs by disk diffusion assay; assay type: functional, organism-based; method in brief: as §2
Alcaligenes faecalis = experiment: Antibacterial activity against Alcaligenes faecalis after 18 hrs by disk diffusion assay; assay type: functional, organism-based; method in brief: as §2
Bacillus subtilis [15] = experiment: Antibacterial activity against Bacillus subtilis CECT 397 at 200 ug/disk after 18 hrs by disk diffusion assay; assay type: functional; method in brief: as §4
Bacillus subtilis [16] = experiment: Antibacterial activity against Bacillus subtilis CECT 397 at 100 ug/disk after 18 hrs by disk diffusion assay; assay type: functional; method in brief: as §4
Fusarium fujikuroi = experiment: Antifungal activity against Gibberella fujikuroi IMI 58289 after 18 hrs by disk diffusion assay; assay type: functional, organism-based; method in brief: as §5
[17] = read-out: Diameter of inhibition zone

CCCCC[C@H](/C=C\CCCCCCCc1cc(O)cc(O)c1C(=O)O)OC(C)=O
Activity (Botrytis cinerea [1]): inactive | Activity (Botrytis cinerea [2]): inactive | Activity (Salmonella): inactive | Activity (Saccharomyces cerevisiae [3]): inactive | Activity (Pseudomonas fluorescens): inactive | zone of inhibition at 100 µg/disc (Priestia megaterium [4]; [17]): 7 mm | zone of inhibition at 200 µg/disc (Priestia megaterium [5]; [17]): 7 mm | Activity (Escherichia coli): inactive | Activity (Saccharomyces cerevisiae [6]): inactive | Activity (Aspergillus niger): inactive | zone of inhibition at 100 µg/disc (Bacillus licheniformis [7]): 18 mm | Activity [8]: inactive | zone of inhibition at 100 µg/disc (Niallia circulans [9]): 8 mm | zone of inhibition at 100 µg/disc (Enterococcus faecalis [10]): 13 mm | zone of inhibition at 200 µg/disc (Staphylococcus aureus): 7 mm | zone of inhibition at 200 µg/disc (Enterococcus faecalis [11]): 15 mm | Activity (Saccharomyces cerevisiae [12]): inactive | zone of inhibition at 200 µg/disc (Bacillus licheniformis [13]): 22 mm | zone of inhibition at 200 µg/disc (Niallia circulans [14]): 9 mm | zone of inhibition at 200 µg/disc (Micrococcus luteus): 13 mm | Activity (Proteus): inactive | Activity (Alcaligenes faecalis): inactive | zone of inhibition at 200 µg/disc (Bacillus subtilis [15]; [17]): 8 mm | zone of inhibition at 100 µg/disc (Bacillus subtilis [16]; [17]): 7 mm | Activity (Fusarium fujikuroi): inactive

CCCCCC/C=C\CCCCCCCc1cc(O)cc(O)c1C(=O)O
Activity (Botrytis cinerea [1]): inactive | Activity (Botrytis cinerea [2]): inactive | Activity (Salmonella): inactive | Activity (Saccharomyces cerevisiae [3]): inactive | Activity (Pseudomonas fluorescens): inactive | Activity (Priestia megaterium [4]): inactive | Activity (Priestia megaterium [5]): inactive | Activity (Escherichia coli): inactive | Activity (Saccharomyces cerevisiae [6]): inactive | Activity (Aspergillus niger): inactive | zone of inhibition at 100 µg/disc (Bacillus licheniformis [7]): 15 mm | Activity [8]: inactive | Activity (Niallia circulans [9]): inactive | zone of inhibition at 100 µg/disc (Enterococcus faecalis [10]): 16 mm | zone of inhibition at 200 µg/disc (Staphylococcus aureus): 7 mm | zone of inhibition at 200 µg/disc (Enterococcus faecalis [11]): 30 mm | Activity (Saccharomyces cerevisiae [12]): inactive | zone of inhibition at 200 µg/disc (Bacillus licheniformis [13]): 15 mm | zone of inhibition at 200 µg/disc (Niallia circulans [14]): 7 mm | zone of inhibition at 200 µg/disc (Micrococcus luteus): 7 mm | Activity (Proteus): inactive | Activity (Alcaligenes faecalis): inactive | Activity (Bacillus subtilis [15]): inactive | Activity (Bacillus subtilis [16]): inactive | Activity (Fusarium fujikuroi): inactive

CCCCC[C@H](/C=C\CCCCCCCc1cc(O)cc(O)c1)OC(C)=O
Activity (Botrytis cinerea [1]): inactive | Activity (Botrytis cinerea [2]): inactive | Activity (Salmonella): inactive | Activity (Saccharomyces cerevisiae [3]): inactive | Activity (Pseudomonas fluorescens): inactive | Activity (Priestia megaterium [4]): inactive | Activity (Priestia megaterium [5]): inactive | Activity (Escherichia coli): inactive | Activity (Saccharomyces cerevisiae [6]): inactive | Activity (Aspergillus niger): inactive | zone of inhibition at 100 µg/disc (Bacillus licheniformis [7]): 7 mm | Activity [8]: inactive | zone of inhibition at 100 µg/disc (Niallia circulans [9]): 7 mm | zone of inhibition at 100 µg/disc (Enterococcus faecalis [10]): 7 mm | Activity (Staphylococcus aureus): inactive | zone of inhibition at 200 µg/disc (Enterococcus faecalis [11]): 6 mm | Activity (Saccharomyces cerevisiae [12]): inactive | zone of inhibition at 200 µg/disc (Bacillus licheniformis [13]): 9 mm | zone of inhibition at 200 µg/disc (Niallia circulans [14]): 7 mm | zone of inhibition at 200 µg/disc (Micrococcus luteus): 7 mm | Activity (Proteus): inactive | Activity (Alcaligenes faecalis): inactive | Activity (Bacillus subtilis [15]): inactive | Activity (Bacillus subtilis [16]): inactive | Activity (Fusarium fujikuroi): inactive
